Experiments:
[1] = Drug level in C57BL/6J mouse primary hepatocytes treated with 10 uM 2-D3NVP assessed as Cytochrome P450-mediated compound formation incubated for 24 hrs by uHPLC-MS analysis; type: ADME, cell-based; conditions: in the assay text read “12-D3NVP” for “2-D3NVP”
Procedure, shortened: (§1)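 Fresh hepatocytes from male C57BL/6J mice (8–13 weeks), ≥85% viable on plating, adhered overnight, then given fresh medium with compound (final 0.1% DMSO vehicle) for 24 h in 12-well format. Culture medium deproteinized with acetonitrile (final 50%), dried, reconstituted in methanol; monooxygenated metabolites (2-, 3-, 12-OH) measured by uHPLC-MS/MS on Orbitrap. Four experimental replicates.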

[2] = Plasma concentration in human; type: ADME, cell-free
[3] = Drug metabolism in human assessed as formation of 12-OH-NVP; type: ADME
[4] = Drug metabolism in C57BL/6J mouse primary hepatocytes assessed as Cytochrome P450-mediated formation of 2-OHNVP at 10 uM incubated for 24 hrs by uHPLC-MS analysis; type: ADME, cell-based
Procedure, shortened: (§2)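 Fresh hepatocytes from male C57BL/6J mice (8–13 weeks), adhered overnight, then 10 μM substrate or vehicle (0.1% DMSO) for 24 h. Medium extracted with acetonitrile (50% final), dried, reconstituted in methanol; uHPLC-Orbitrap targeted SIM plus PRM (monooxygenated metabolites) or high-resolution ions (O-glucuronides, 459.1510/462.1700 ±5 ppm); four experimental replicates.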

[5] = Drug metabolism in C57BL/6J mouse primary hepatocytes assessed as Cytochrome P450-mediated formation of 3-OHNVP at 10 uM incubated for 24 hrs by uHPLC-MS analysis; type: ADME, cell-based; procedure, shortened: as §2
[6] = Drug metabolism in C57BL/6J mouse primary hepatocytes assessed as Cytochrome P450-mediated formation of 12-OHNVP at 10 uM incubated for 24 hrs by uHPLC-MS analysis; type: ADME, cell-based; procedure, shortened: as §2
[7] = Drug metabolism in C57BL/6J mouse primary hepatocytes assessed as Cytochrome P450-mediated formation of 8-OHNVP at 10 uM incubated for 24 hrs by uHPLC-MS analysis; type: ADME, cell-based; procedure, shortened: as §2
Cytochrome P450 [8] = experiment: Drug metabolism in human primary hepatocytes assessed as Cytochrome P450-mediated formation of 3-OHNVP at 10 uM incubated for 24 to 48 hrs by uHPLC-MS analysis; type: ADME, cell-based
Procedure, shortened: (§3)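 Cryoplateable pooled human hepatocytes (10 mixed-sex donors per pool, three lots), adhered overnight, then 10 μM substrate or vehicle (0.1% DMSO) for 24 or 48 h in InVitroGRO CP medium. Medium extracted with 50% acetonitrile, dried, reconstituted in methanol; uHPLC-Orbitrap MS/MS for monooxygenated metabolites, high-resolution MS for O-glucuronide.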

Cytochrome P450 [9] = experiment: Drug metabolism in human primary hepatocytes assessed as Cytochrome P450-mediated formation of 2-OHNVP at 10 uM incubated for 24 to 48 hrs by uHPLC-MS analysis; type: ADME, cell-based; procedure, shortened: as §3
[10] = Drug metabolism in C57BL/6J mouse primary hepatocytes assessed as O-GlucNVP metabolite formation at 10 uM incubated for 24 hrs by uHPLC-MS analysis; type: ADME, cell-based, Hepatocyte; procedure, shortened: as §2
[11] = Drug metabolism in C57BL/6J mouse primary hepatocytes assessed as 12-O-GlucD2NVP metabolite formation at 10 uM incubated for 24 hrs by uHPLC-MS analysis; type: ADME, cell-based, Hepatocyte; procedure, shortened: as §2
[12] = Drug metabolism in human primary hepatocytes assessed as O-GlucNVP metabolite formation at 10 uM incubated for 24 hrs by uHPLC-MS analysis; type: ADME, cell-based, Hepatocyte; procedure, shortened: as §3
Cytochrome P450 [13] = experiment: Drug metabolism in human liver microsomes assessed as Cytochrome P450-mediated formation of 12-OHNVP at 1 to 400 uM in presence of NADPH regenerating reagents by uHPLC-MS/MS analysis; type: ADME
Procedure, shortened: (§4)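 Pooled human liver microsomes (2.5 mg/mL) in potassium phosphate; substrate (1–400 μM) prewarmed 5 min at 37 °C with NADPH-regenerating system, started with microsomes, 30 min at 37 °C. 12-OH product quantified by uHPLC-MS/MS Orbitrap against 12-OHNVP standard curve made in microsomes without NADPH. Kcat/Km taken as slope of linear rate vs substrate fit at nonsaturating 0–50 μM.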

Cytochrome P450 [14] = experiment: Drug metabolism in human liver microsomes assessed as Cytochrome P450-mediated formation of 12-OHNVP by measuring Kcat/Km ratio in presence of NADPH regenerating reagents by uHPLC-MS/MS analysis; procedure, shortened: as §4
Cytochrome P450 [15] = experiment: Drug metabolism in human liver microsomes assessed as Cytochrome P450-mediated formation of 3-OHNVP formation at 5 to 400 uM in presence of NADPH regenerating reagents by uHPLC-MS/MS analysis; type: ADME
Procedure, shortened: (§5)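 Pooled human liver microsomes (2.5 mg/mL) with NADPH-regenerating system, substrate 5–400 μM, 30 min at 37 °C, 0.1% DMSO (0.2% at 400 μM); 2- and 3-OH metabolites by uHPLC-MS/MS Orbitrap; three replicates, mean ± SD.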

Cytochrome P450 [16] = experiment: Drug metabolism in human liver microsomes assessed as Cytochrome P450-mediated formation of 2-OHNVP formation at 5 to 400 uM in presence of NADPH regenerating reagents by uHPLC-MS/MS analysis; type: ADME; procedure, shortened: as §5
Hepatocyte = experiment: Toxicity in C57BL/6J mouse primary hepatocytes assessed as reduction in cell viability by measuring EtBr-positive cell nuclei level at 400 uM incubated for 8 hrs by EtBr/AcrO staining based assay (reference value: 19%)
Procedure, shortened: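 Fresh male C57BL/6J mouse hepatocytes on collagen-coated coverslips, 400 μM compound or vehicle (0.2% DMSO) for 8 h; 10 μM staurosporine as positive control. Ethidium bromide/acridine orange costaining, imaging, percentage of EtBr-positive nuclei scored as dead cells; unpaired two-tailed t test.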

[17] = Drug level in C57BL/6J mouse primary hepatocytes treated with 10 uM NVP assessed as Cytochrome P450-mediated compound formation incubated for 24 hrs by uHPLC-MS analysis; type: ADME, cell-based; procedure, shortened: as §1
Cytochrome P450 [18] = experiment: Drug level in human primary hepatocytes treated with 10 uM NVP assessed as Cytochrome P450-mediated compound formation incubated for 24 hrs by uHPLC-MS analysis; type: ADME, cell-based
Procedure, shortened: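 Cryoplateable pooled human hepatocytes (10 mixed-sex donors per lot, three lots), ≥90% viable on plating, adhered overnight, then dosed in fresh InVitroGRO CP medium with antibiotics (vehicle 0.1% DMSO) for 24 h, 12-well format. Medium extracted by acetonitrile precipitation (final 50%), dried, reconstituted in methanol; 2-, 3- and 12-OH metabolites quantified by uHPLC-MS/MS on Orbitrap.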

Compound: [2H]C([2H])([2H])c1cc(O)nc2c1NC(=O)c1cccnc1N2C1CC1
- Drug uptake [1]: Metabolite_Detected

Compound: [2H]C([2H])([2H])c1c(O)cnc2c1NC(=O)c1cccnc1N2C1CC1
- Drug uptake [1]: Metabolite_Detected

Compound: Cc1ccnc2c1NC(=O)c1cccnc1N2C1CC1 [NEVIRAPINE]
- concentration [2]: 16 µM
- Drug metabolism [3]: 1.3 µM
- Drug metabolism [4]: Metabolite_Detected
- Drug metabolism [5]: Metabolite_Detected
- Drug metabolism [6]: Metabolite_Detected
- Drug metabolism [7]: Metabolite_Notdetected
- Drug metabolism (Cytochrome P450 [8]): Metabolite_Detected
- Drug metabolism (Cytochrome P450 [9]): Metabolite_Detected
- Drug metabolism [10]: Metabolite_Detected
- Drug metabolism [11]: Metabolite_Notdetected
- Drug metabolism [12]: Metabolite_Detected
- Drug metabolism (Cytochrome P450 [13]): Metabolite_Detected
- Kcat/Km (Cytochrome P450 [14]): 83.7 M⁻¹ min⁻¹
- Drug metabolism (Cytochrome P450 [15]): Metabolite_Detected
- Drug metabolism (Cytochrome P450 [16]): Metabolite_Detected
- Activity (Hepatocyte): 52.6%

Compound: Cc1cc(O)nc2c1NC(=O)c1cccnc1N2C1CC1
- Drug uptake [17]: Metabolite_Detected
- Drug uptake (Cytochrome P450 [18]): Metabolite_Detected

Compound: [2H]C([2H])(O)c1ccnc2c1NC(=O)c1cccnc1N2C1CC1
- Drug uptake [1]: Metabolite_Detected

Compound: O=C1Nc2c(CO)ccnc2N(C2CC2)c2ncccc21
- Drug uptake [17]: Metabolite_Detected

Compound: Cc1c(O)cnc2c1NC(=O)c1cccnc1N2C1CC1
- Drug uptake [17]: Metabolite_Detected
- Drug uptake (Cytochrome P450 [18]): Metabolite_Detected

Reference: ChEMBL document CHEMBL4613248, “Twelfth-Position Deuteration of Nevirapine Reduces 12-Hydroxy-Nevirapine Formation and Nevirapine-Induced Hepatocyte Death” (J Med Chem, 2020)
